# Measurements: PMC5148661 (ACS infectious diseases, 2016)
# “And” between values parts separate entries of the source, which are not always exact repeats. Equal entries are not always repeated. Where two headings read alike, the source gives them in different places.
# How the values were obtained:
# [1] = pharmacokinetics after IV and oral dosing; type: in vivo, mice
# In short: (§1)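 Single IV and oral doses were given. Mice and rats received about 2 mg/kg IV and 5–50 mg/kg orally, with blood sampled over 30–48 h from 2 mice per time point or 2 rats. Dogs received 1 mg/kg by each route (n=3). Plasma was separated by centrifugation and assayed by LC/MS, and parameters were derived non-compartmentally.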
# [2] = tested on: set of 100 human channels and enzymes; test: CEREP diversity panel; conditions: 10 μM ([…])
# [3] = tested on: Ames tester strains; test: GLP Ames 5 strain test; conditions: with and without metabolic activation
# [4] = pharmacokinetics after IV and oral dosing; type: in vivo, rats
# In short: as §1
# [5] = metabolic stability in liver microsomes; type: in vitro ADME; conditions: mouse
# [6] = incubation in cryopreserved hepatocytes; type: in vitro ADME, human; conditions: 10 μM over 120 minutes
# In short: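 Human cryopreserved hepatocytes at 1 × 10^6 cells/mL were incubated with test compound at 10 μM. Metabolites were assigned by accurate mass measurement.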
# [7] = target: hERG channel (Homo sapiens, UniProt Q12809); test: hERG channel patch clamp; type: cell-based; conditions: for IC50: hERG IC50, partial dose response curve
# Chain of hERG channel (Q12809 whole entry): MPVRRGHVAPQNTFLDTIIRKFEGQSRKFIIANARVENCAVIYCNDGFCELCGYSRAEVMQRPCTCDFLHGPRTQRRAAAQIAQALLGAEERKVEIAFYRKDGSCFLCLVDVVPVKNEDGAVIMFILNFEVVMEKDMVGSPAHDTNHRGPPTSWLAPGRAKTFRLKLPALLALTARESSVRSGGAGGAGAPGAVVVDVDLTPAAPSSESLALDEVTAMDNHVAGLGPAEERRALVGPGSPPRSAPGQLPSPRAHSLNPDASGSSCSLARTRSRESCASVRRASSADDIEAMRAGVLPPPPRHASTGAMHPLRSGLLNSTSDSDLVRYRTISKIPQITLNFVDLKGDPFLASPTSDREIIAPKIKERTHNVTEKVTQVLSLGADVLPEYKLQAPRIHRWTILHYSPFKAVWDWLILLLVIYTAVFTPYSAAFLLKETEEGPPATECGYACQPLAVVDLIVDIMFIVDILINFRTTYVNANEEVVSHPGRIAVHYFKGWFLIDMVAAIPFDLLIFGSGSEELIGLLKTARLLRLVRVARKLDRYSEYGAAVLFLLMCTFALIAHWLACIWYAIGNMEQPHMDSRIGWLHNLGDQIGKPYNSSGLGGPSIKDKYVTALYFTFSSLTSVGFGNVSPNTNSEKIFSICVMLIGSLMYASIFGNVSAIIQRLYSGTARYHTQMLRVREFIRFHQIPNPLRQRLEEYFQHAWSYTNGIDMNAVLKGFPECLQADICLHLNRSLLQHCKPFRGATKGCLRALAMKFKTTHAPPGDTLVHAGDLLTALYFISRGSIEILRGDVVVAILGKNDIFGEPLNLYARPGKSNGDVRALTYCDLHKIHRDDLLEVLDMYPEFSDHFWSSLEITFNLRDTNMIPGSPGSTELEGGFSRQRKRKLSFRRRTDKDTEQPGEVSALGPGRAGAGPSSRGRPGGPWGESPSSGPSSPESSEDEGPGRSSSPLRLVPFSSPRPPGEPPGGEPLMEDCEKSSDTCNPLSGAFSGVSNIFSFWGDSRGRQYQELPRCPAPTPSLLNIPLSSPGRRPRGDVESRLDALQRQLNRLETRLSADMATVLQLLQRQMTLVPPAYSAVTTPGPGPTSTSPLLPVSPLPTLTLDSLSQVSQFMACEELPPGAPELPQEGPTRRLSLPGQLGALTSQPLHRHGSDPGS
# In short: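 hERG current measured by IonWorks automated patch-clamp electrophysiology at a contract lab. Top concentration tested was 33 μM.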
# [8] = tested on: P. falciparum 3D7A parasites; test: in vitro kill rate; type: cell-based; conditions: for EC50: Plasmodium falciparum, 3D7, 48 h
# [9] = target: P. cynomolgi DHODH (Plasmodium cynomolgi, UniProt K6UE05); test: DHODH inhibition, DCIP-based assay; type: biochemical
# Chain of P. cynomolgi DHODH (K6UE05 1-385): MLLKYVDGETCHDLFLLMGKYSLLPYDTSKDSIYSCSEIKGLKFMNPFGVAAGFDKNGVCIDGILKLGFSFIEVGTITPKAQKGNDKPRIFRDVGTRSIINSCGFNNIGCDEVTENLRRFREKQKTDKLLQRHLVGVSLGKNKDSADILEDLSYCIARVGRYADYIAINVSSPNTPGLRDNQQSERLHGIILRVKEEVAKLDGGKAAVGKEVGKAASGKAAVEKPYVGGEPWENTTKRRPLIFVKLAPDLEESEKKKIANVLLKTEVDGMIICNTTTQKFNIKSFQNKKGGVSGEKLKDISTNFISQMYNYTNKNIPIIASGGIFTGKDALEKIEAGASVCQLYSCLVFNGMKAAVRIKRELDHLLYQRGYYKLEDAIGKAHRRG
# [10] = stability in plasma and blood; type: in vitro ADME; conditions: plasma 37°C over 5 h; blood over 4 h
# [11] = tested on: Human HepG2 cells; test: cytotoxicity against a human cell line; type: cell-based
# [12] = cytotoxicity against a human cell line; type: cell-based; conditions: human, HepG2 cells
# [13] = tested on: D10w/yDHODH P. falciparum cell line; test: growth inhibition of transgenic P. falciparum expressing yeast DHODH; type: cell-based
# In short: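 D10 parasites transfected with yeast DHODH were grown in human erythrocytes in RPMI 1640 with 0.5% Albumax II. EC50 came from a 72 h dose–response growth assay read by SYBR Green DNA fluorescence.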
# [14] = rat 7-day exploratory toxicity study; type: in vivo; conditions: rat 7-day exploratory toxicity study (data not shown)
# [15] = target: Na_V1.5 channel (Homo sapiens, UniProt Q14524); test: Na_V1.5 channel assay; type: cell-based
# In short: (§2)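 Channel activity measured by IonWorks automated patch-clamp electrophysiology at a contract lab.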
# [16] = kinetic solubility in pH 6.5 buffer; type: physicochemical; conditions: aqueous buffer pH 6.5, pH 6.5
# [17] = target: P. berghei DHODH (PbDHODH) (Plasmodium berghei, UniProt A0A509AEH5); test: DHODH inhibition, DCIP-based assay; type: biochemical
# Chain of P. berghei DHODH (PbDHODH) (A0A509AEH5 132-517): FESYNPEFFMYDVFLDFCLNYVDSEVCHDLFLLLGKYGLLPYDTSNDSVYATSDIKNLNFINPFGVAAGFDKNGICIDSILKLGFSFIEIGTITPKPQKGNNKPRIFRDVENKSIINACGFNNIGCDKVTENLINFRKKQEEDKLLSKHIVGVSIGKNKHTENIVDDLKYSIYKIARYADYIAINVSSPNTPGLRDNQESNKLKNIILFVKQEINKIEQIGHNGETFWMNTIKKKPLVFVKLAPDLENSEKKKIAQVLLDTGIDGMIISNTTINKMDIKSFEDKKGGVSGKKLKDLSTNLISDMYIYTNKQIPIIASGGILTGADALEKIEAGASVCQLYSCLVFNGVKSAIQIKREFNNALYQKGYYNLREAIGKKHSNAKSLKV
# [18] = physchem; type: physicochemical
# [19] = target: CYP2C9 (Homo sapiens, UniProt P11712); test: reversible cytochrome P450 inhibition; type: in vitro ADME
# Chain of CYP2C9 (P11712 whole entry, canonical isoform): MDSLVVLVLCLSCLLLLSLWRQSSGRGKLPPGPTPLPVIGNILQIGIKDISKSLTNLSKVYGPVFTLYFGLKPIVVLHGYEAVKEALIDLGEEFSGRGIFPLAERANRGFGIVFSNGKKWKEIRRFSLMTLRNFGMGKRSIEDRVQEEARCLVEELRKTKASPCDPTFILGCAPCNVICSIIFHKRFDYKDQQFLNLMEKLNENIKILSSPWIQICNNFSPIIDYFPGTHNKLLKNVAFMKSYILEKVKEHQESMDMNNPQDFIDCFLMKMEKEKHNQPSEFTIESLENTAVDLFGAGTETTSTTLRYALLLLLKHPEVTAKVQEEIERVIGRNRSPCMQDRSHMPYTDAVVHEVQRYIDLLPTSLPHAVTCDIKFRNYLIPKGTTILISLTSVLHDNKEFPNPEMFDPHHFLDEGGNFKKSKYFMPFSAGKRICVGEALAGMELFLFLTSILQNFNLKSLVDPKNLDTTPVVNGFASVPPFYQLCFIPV
# In short: (§3)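 Reversible inhibition of human CYP isoforms tested with isoform-specific probe substrates. Time-dependent (mechanism-based) inhibition was also assessed.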
# [20] = tested on: P. falciparum Pf3D7^0087/N9; test: P. falciparum SCID mouse efficacy model; type: in vivo
# [21] = P. falciparum SCID mouse efficacy model; type: in vivo; conditions: NOD-scid IL-2Rγnull (NSG), mouse, blood, oral
# [22] = human pharmacokinetic and dose predictions
# In short: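 Human PK was predicted by PBPK modelling from human liver microsome clearance. Allometric scaling of unbound clearance after IV dosing in mouse, rat and dog served as a comparison. Half-life was derived from predicted clearance and Vss. A plasma profile was simulated for a single 200 mg oral dose in the fasted state.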
# [23] = target: Rat DHODH (Rattus norvegicus, UniProt Q63707); test: DHODH inhibition, DCIP-based assay; type: biochemical
# Chain of Rat DHODH (Q63707 whole entry): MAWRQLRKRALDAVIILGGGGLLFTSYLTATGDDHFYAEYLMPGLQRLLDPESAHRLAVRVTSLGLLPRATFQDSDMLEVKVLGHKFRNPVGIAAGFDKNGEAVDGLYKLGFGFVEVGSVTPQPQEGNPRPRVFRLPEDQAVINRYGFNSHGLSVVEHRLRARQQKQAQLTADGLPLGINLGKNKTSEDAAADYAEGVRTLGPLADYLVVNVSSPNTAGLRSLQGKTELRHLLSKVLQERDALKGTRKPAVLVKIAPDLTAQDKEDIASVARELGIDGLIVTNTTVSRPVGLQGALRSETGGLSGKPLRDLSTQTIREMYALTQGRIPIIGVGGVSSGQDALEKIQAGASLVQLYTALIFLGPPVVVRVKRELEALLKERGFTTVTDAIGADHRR
# [24] = tested on: Caco-2 cell monolayers; test: Caco-2 cell permeability; type: in vitro ADME; conditions: both directions
# [25] = tested on: P. cynomolgi large and small forms; test: P. cynomolgi liver stage assay in primary rhesus monkey hepatocytes; type: cell-based; conditions: concentrations at or below 10 μM; human serum-based media
# [26] = target: CYP2D6 (Homo sapiens, UniProt P10635); test: reversible cytochrome P450 inhibition; type: in vitro ADME
# Chain of CYP2D6 (P10635 whole entry): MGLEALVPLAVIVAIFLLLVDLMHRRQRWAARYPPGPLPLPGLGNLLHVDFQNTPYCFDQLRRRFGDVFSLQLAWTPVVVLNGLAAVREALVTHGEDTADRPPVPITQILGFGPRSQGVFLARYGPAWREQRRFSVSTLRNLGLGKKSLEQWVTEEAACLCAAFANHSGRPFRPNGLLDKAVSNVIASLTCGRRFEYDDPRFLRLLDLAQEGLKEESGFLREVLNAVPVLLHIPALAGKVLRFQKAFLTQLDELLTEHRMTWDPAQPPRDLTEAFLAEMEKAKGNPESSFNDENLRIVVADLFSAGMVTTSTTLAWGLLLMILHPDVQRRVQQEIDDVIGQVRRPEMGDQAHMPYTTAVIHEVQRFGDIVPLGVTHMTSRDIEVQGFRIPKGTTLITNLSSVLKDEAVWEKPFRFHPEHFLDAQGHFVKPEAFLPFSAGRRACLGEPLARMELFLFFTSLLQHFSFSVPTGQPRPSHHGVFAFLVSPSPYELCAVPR
# In short: as §3
# [27] = target: Human DHODH (Homo sapiens, UniProt Q02127); test: DHODH inhibition, DCIP-based assay; type: biochemical
# Chain of Human DHODH (Q02127 whole entry): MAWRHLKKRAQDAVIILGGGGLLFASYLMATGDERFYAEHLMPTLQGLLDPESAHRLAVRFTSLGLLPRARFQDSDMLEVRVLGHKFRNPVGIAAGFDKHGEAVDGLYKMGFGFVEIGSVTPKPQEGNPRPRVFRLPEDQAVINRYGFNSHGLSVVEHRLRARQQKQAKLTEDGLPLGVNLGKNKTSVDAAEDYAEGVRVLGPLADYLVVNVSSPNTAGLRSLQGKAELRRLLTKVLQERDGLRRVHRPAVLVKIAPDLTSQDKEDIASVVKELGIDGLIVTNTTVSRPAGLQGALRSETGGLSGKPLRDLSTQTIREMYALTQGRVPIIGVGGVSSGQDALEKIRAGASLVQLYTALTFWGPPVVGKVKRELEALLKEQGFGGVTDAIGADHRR
# [28] = target: Dog DHODH (Canis lupus familiaris, UniProt A0A8I3MWX2); test: DHODH inhibition, DCIP-based assay; type: biochemical
# Chain of Dog DHODH (A0A8I3MWX2 1-406): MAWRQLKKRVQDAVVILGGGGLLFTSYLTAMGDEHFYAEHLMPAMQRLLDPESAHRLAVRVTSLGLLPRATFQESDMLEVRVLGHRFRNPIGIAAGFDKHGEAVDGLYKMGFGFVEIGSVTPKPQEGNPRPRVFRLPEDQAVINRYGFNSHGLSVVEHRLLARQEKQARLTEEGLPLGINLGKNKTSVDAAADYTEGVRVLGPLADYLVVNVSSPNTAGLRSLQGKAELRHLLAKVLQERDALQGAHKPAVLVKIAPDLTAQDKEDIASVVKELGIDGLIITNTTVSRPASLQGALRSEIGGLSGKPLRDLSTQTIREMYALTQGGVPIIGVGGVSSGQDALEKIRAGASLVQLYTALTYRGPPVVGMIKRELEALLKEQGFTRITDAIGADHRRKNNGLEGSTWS
# [29] = target: Ca_1.2 channel (Homo sapiens, UniProt Q13936); test: Ca_1.2 channel assay; type: cell-based
# In short: as §2
# [30] = target: P. falciparum DHODH (Plasmodium falciparum, UniProt Q08210); test: DHODH inhibition, DCIP-based spectrophotometric steady-state assay; type: biochemical
# Chain of P. falciparum DHODH (Q08210 158-569 limits assumed): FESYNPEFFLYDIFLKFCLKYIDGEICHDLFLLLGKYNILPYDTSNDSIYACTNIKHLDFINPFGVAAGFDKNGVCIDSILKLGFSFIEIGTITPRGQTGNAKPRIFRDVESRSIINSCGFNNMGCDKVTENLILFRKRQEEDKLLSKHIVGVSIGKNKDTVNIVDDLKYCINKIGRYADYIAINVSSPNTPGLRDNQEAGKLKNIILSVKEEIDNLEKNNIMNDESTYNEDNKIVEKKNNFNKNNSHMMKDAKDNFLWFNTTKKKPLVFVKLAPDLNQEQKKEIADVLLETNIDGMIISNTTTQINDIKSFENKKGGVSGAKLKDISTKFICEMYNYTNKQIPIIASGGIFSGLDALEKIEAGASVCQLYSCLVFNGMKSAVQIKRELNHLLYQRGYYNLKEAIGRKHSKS
# [31] = metabolic stability in liver microsomes; type: in vitro ADME; conditions: rat
smiles,measurement,setting,value
"Cc1cc(Nc2ccc(C(F)(F)F)nc2)n2nc(C(C)(F)F)nc2n1 [DSM421, 2-(1,1-Difluoroethyl)-5-methyl-N-(6-(trifluoromethyl)pyridin-3-yl)-[1,2,4]triazolo[1,5-a]pyrimidin-7-amine]",fold increase of plasma AUC,"[1]; mice, oral, for a 9-fold increase in dose",13 fold
same,half-life,"[1]; mouse, plasma",~120 min
same,Vd,"[1]; mouse, plasma, iv, 2 mg/kg",0.9 L/kg
same,clearance,"[1]; mouse, plasma, iv, 2 mg/kg",5.1 mL/min/kg
same,Tmax,"[1]; mouse, plasma, po",1 to 2 h
same,bioavailability,"[1]; mouse, plasma, po",> 100%
same,inhibition in CEREP diversity panel,[2],no significant inhibition
same,GLP Ames 5 strain test result,[3],no obvious cytotoxicity in any tester strain at any tested dose level
same,half-life,"[4]; rat, plasma",~300 min
same,Vd,"[4]; rat, plasma, iv, 2 mg/kg",0.8 L/kg
same,clearance,"[4]; rat, plasma, iv, 2 mg/kg",2.4 mL/min/kg
same,Tmax,"[4]; rat, plasma, po",1.8 to 7.5 h
same,bioavailability,"[4]; rat, plasma, po, 4.3 mg/kg",~80%
same,fold increase of plasma AUC,"[4]; rats, oral 4.3 to 53.7 mg/kg, for a 12-fold increase in dose",31 fold
same,microsomal CLint at 1 μM,[5],< 7 µL/min/mg
same,degradation in human hepatocyte incubations,[6],minimal degradation
same,concentration giving 20% hERG inhibition,[7],~ 10 μM and 3.6 μg/mL
same,IC50,[7],26.2 µM
same,IC50,[7]; maximum concentration 33 μM,26.2 µM
same,lag time before killing began,[8]; 10xEC50,48 h
same,EC50,"[8]; read-out: EC50, 48 h growth assay (PRR)",43 nM
same,EC50,[8]; read-out: unbound EC50,22 nM
same,IC50,[9],12 nM
same,stability in plasma and blood,[10],stable
same,selectivity window HepG2 over activity against P. falciparum,[11],600-5000 fold
same,EC50,[12],> 50 µM
same,inhibition of D10w/yDHODH line,[13],did not inhibit this line
same,EC50,[13]; read-out: EC50 on D10 cells transfected with yeast DHODH,> 10 µM
same,tolerability,[14],well tolerated
same,activity on Na_V1.5 channel,[15],no activity
same,solubility kinetic,[16],> 100 µg/mL
same,IC50,[17],5 µM
same,fold less active against PbDHODH than PfDHODH,[17],100 fold
same,logD,"[18]; pH 7.4, measured Log D7.4, text (Table S6)",2.36
same,measured Log D7.4,[18]; text (Table S6),2.4
same,inhibition at 20 µM,[19],22%
same,tolerability,"[20]; SCID mice, oral QD 4 days",well tolerated and no adverse reactions were noted
same,Cav at ED90,[20]; blood,0.53 µg/mL
same,Cmin at 5 mg/kg/day,[20]; blood,0.33 µg/mL
same,Cmin at ED90,[20]; blood,0.1 µg/mL
same,ED90 24 h after the last dose,[20]; oral QD for 4 days,2.6 mg/kg/day
same,dose giving maximum parasite killing,[20]; oral QD for 4 days,≥ 5 mg/kg/day
same,AUC(0-t),[21]; 2.6 mg/kg/day,12900 ng·h/mL
same,AUC(0-t),[21]; 5 mg/kg/day,30800 ng·h/mL
same,predicted unbound human clearance,"[22]; allometric scaling of mice, rats and dogs IV unbound clearance",2.2 mL/min/kg
same,estimated human half-life,[22]; human,~ 78 h
same,half-life,"[22]; human, plasma, estimated human half-life",3.25 days
same,IC50,[23],22 µM
same,fold reduction of inhibitory activity in comparison to DSM265,[23]; rodent (rat) enzyme,10 fold
same,permeability across Caco-2 cell monolayers,[24],high in both directions with no evidence for significant efflux
same,"radical cure activity, liver stage",[25],did not show radical cure activity
same,inhibition at 20 µM,[26],45%
same,IC50,[27],> 100 µM
same,IC50,[28],35 µM
same,fold reduction of inhibitory activity in comparison to DSM265,[28]; dog enzyme,2.2 fold
same,activity on Ca_1.2 channel,[29],no activity
same,IC50,[30],53 nM
same,microsomal CLint at 1 μM,[31],< 7 µL/min/mg
